In brackets after ≈: the same amount, converted by molar mass. Activity calls are given as the source filed them. The calls are words filed in the database; no cut-off is given here.
Key:
HEK-293T = experiment: Cytotoxicity against HEK293T cells; type: cell-based; settings: Homo sapiens
Procedure, shortened: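 HEK293T seeded the day before in RPMI 1640 with 10% FBS, penicillin/streptomycin and 2 mM L-glutamine. Serial dilutions from DMSO were added for 48 h at 37 °C, 5% CO2. Then MTT for 3 h, formazan taken up in DMSO, absorbance read at 570 nm. EC50 by nonlinear regression of the concentration–response curve.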

Plasmodium berghei [1] = experiment: Antiplasmodial activity against liver stage of Plasmodium berghei infected in human HuH7 cells assessed as parasite growth inhibition incubated for 1 hr prior to parasite infection measured after 48 hrs; type: functional, organism-based; settings: Huh-7, Liver
Procedure, shortened: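 Huh-7 cells (12 × 10^3/well) seeded the day before, given compound (10 mM MeOH stock diluted in medium) 1 h before adding 10 000 P. berghei PbGFP-Luccon sporozoites/well from mosquito salivary glands, then spun 1700g 5 min. Medium with compound renewed at 24 h. Luminescence read 48 h post-infection; IC50 by nonlinear regression of normalized dose–response.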

Plasmodium falciparum [2] = experiment: Antiplasmodial activity against blood stage of chloroquine-resistant Plasmodium falciparum W2 infected in human RBC assessed as parasite growth inhibition after 48 hrs by flow cytometric analysis; type: functional, organism-based; settings: W2, 48 h
Huh-7 = experiment: Cytotoxicity against human HuH7 cells assessed as cell viability up to 5 uM by AlamarBlue assay; type: cell-based
Procedure, shortened: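 Huh-7 hepatoma cells in RPMI 1640 with 10% FCS, nonessential amino acids, glutamine and 10 mM HEPES pH 7, kept at 37 °C, 5% CO2. Treated as in the liver-stage infection assay. Viability read by AlamarBlue per manufacturer's protocol.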

[3] = Inhibition of hemozoin-like crystal formation after 5 days; type: functional; settings: 120 h
Procedure, shortened: (§1)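 Hemozoin-like crystal stock sonicated 3 min and diluted in broth to 2 μM final (heme equivalents). Compounds from 25 mM DMSO stocks were 0.22-μm filtered and dosed at 0–1000 μM final. Incubated 37 °C, 5% CO2, 5 days, then scored for presence or absence of crystal growth. Run in triplicate.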

[4] = Selectivity index, ratio of EC50 for HEK293T cells to IC50 for blood stage of chloroquine-resistant Plasmodium falciparum W2 infected in human RBC; type: functional, HEK-293T
Procedure, shortened: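 Ratio of two values. EC50: HEK293T cells seeded the previous day in RPMI 1640/10% FBS, given serial DMSO-diluted compound for 48 h at 37 °C, 5% CO2, then MTT for 3 h; formazan read at 570 nm and EC50 fitted by nonlinear regression. IC50: 48 h W2 blood-stage growth in human RBCs, scored by YOYO-1 flow cytometry.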

Liver microsomes [5] = experiment: Metabolic stability in rat liver microsomes assessed as compound remaining at 1 uM after 6 hrs by HPLC analysis in absence of NADPH-regenerating system; type: ADME, Microsome
Procedure, shortened: (§2)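 Compound at 1 μM incubated at 37 °C with pooled rat liver microsomes (0.2 mg protein/mL) in 10 mM phosphate buffer, pH 7.4. Reaction started with NADPH-regenerating system A (NADP+, glucose 6-phosphate, MgCl2) plus B (glucose 6-phosphate dehydrogenase); no-cofactor runs used water instead. Remaining compound measured after 6 h by RP-18 HPLC in acetonitrile/water 25:75, 1 mL/min.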

[6] = Metabolic stability in rat liver microsomes assessed as compound remaining at 1 uM after 6 hrs by HPLC analysis in presence of NADPH-regenerating system; type: ADME, Microsome; settings: read-out: Stability; procedure, shortened: as §2
[7] = Inhibition of hemozoin-like crystal formation at 1 to 1000 uM after 5 days; type: functional; procedure, shortened: as §1
[8] = Chemical stability in aqueous buffer at pH 7.4 at 37 degC measured for 10 days; type: physicochemical; settings: pH 7.4, 240 h
Procedure, shortened: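 Stability tested by holding compound in aqueous buffer at pH 7.4 (and pH 0.3) at 37 °C for 10 days.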

Liver microsomes [9] = experiment: Drug metabolism in rat liver microsomes assessed as quinoline metabolite formation through N-dealkylation of compound after 6 hrs by mass spectrophotometric analysis; type: ADME, Microsome
Plasmodium berghei [10] = experiment: Potency index, ratio of primaquine IC50 to compound IC50 for liver stage of Plasmodium berghei infected in human HuH7 cells; type: functional, Huh-7
Plasmodium falciparum [11] = experiment: Antiplasmodial activity against Plasmodium falciparum 3D7 transfected with yeast GFP-tagged DHODH assessed as parasite growth inhibition; type: functional, organism-based
Plasmodium falciparum [12] = experiment: Antiplasmodial activity against Plasmodium falciparum 3D7 assessed as parasite growth inhibition; type: functional, organism-based
Plasmodium falciparum [13] = experiment: Inhibition of Plasmodium falciparum cytochrome bc1 complex using decylubiquinol as substrate at <= 10 uM by UV-visible spectrophotometric analysis

| Compound | EC50 (HEK-293T) | IC50 (Plasmodium berghei [1]) | IC50 (Plasmodium falciparum [2]) | Activity (Huh-7) | Selectivity Index [4] | Stability (Liver microsomes [5]) | remaining at 6 h, 1 µM [6] | further results |
| --- | --- | --- | --- | --- | --- | --- | --- | --- |
| Fc1ccc(-c2ccc3/c(=N/c4ccc(-c5ccccc5)cc4)ccn(CCCN4CCCCC4)c3c2)cc1 | 7630 nM | 2070 nM | 55.4 nM | Non-toxic | 138 | – | – | MIC [3]: 500 µM (≈ 258 µg/mL) |
| CCN(CC)CCCCn1cc/c(=N\c2ccc(-c3ccccc3)cc2)c2ccc(C(F)(F)F)cc21 | > 100000 nM | – | 50.3 nM | – | >1988 | Stable | 81.5% | – |
| Fc1ccc(/N=c2\ccn(CCCN3CCCCC3)c3cc(Cl)ccc23)cc1 | > 100000 nM | 4780 nM | 369 nM | Non-toxic | >271 | – | – | inhibition [7]: inactive |
| Clc1ccc2c(c1)/c(=N/c1ccc(-c3ccccc3)cc1)ccn2CCCN1CCCCC1 | 21800 nM | – | 99.7 nM | Non-toxic | 219 | Stable | 75% | MIC [3]: 1000 µM (≈ 456 µg/mL); Stability [8]: Stable; Drug metabolism (Liver microsomes [9]): Active |
| CCN(CC)CCCn1cc/c(=N\c2ccc(-c3ccccc3)cc2)c2ccc(Cl)cc21 | > 100000 nM | – | 151 nM | – | >662 | – | – | – |
| c1ccc(-c2ccc(/N=c3\ccn(CCCN4CCCCC4)c4cc(-c5cnc6ccccc6c5)ccc34)cc2)cc1 | 7680 nM | 710 nM | 53.7 nM | – | 143 | – | – | Ratio IC50 (Plasmodium berghei [10]): > 10 |
| c1ccc(-c2ccc(/N=c3\ccn(CCCN4CCCCC4)c4cc(Nc5ccccn5)ccc34)cc2)cc1 | 7340 nM | 440 nM | 357 nM | – | 21 | – | – | Ratio IC50 (Plasmodium berghei [10]): > 10 |
| Clc1ccc2/c(=N/c3ccc(Oc4ccccc4)cc3)ccn(CCCN3CCCCC3)c2c1 | 30600 nM | – | 160 nM | Non-toxic | 191 | Stable | 73% | MIC [3]: 500 µM (≈ 236 µg/mL) |
| FC(F)(F)c1ccc2/c(=N/c3ccc(-c4ccccc4)cc3)ccn(CCN3CCCC3)c2c1 | > 100000 nM | – | 226 nM | Non-toxic | >442 | Stable | 79% | inhibition [7]: inactive |
| FC(F)(F)c1ccc2/c(=N/c3ccc(-c4ccccc4)cc3)ccn(CCCN3CCCCC3)c2c1 | 56800 nM | – | 360 nM | – | 158 | Stable | 65% | IC50 (Plasmodium falciparum [11]): 195 nM; IC50 (Plasmodium falciparum [12]): 136 nM |
| Clc1ccc2/c(=N/c3ccc(Br)cc3)ccn(CCCN3CCCCC3)c2c1 | > 100000 nM | 3010 nM | 74 nM | – | >1351 | – | – | – |
| Clc1ccc2/c(=N/c3ccc(-c4ccccc4)cc3)ccn(CCCN3CCCCC3)c2c1 | 41800 nM | – | 144 nM | – | 290 | – | – | IC50 (Plasmodium falciparum [11]): 52.3 nM; IC50 (Plasmodium falciparum [12]): 73.7 nM |
| Clc1ccc(/N=c2\ccn(CCCN3CCCCC3)c3cc(Cl)ccc23)cc1 | > 100000 nM | 2700 nM | 259 nM | Non-toxic | >386 | – | – | inhibition [7]: inactive |
| CCN(CC)CCn1cc/c(=N\c2ccc(-c3ccccc3)cc2)c2ccc(Cl)cc21 | 37100 nM | – | 498 nM | – | 74 | Stable | 68% | – |
| Cc1ccc(/N=c2\ccn(CCCN3CCCCC3)c3cc(Cl)ccc23)cc1 | > 100000 nM | – | 331 nM | – | >302 | – | – | – |
| Clc1ccc2/c(=N/c3ccccc3)ccn(CCCN3CCCCC3)c2c1 | > 100000 nM | – | 273 nM | Non-toxic | >366 | – | – | inhibition [7]: inactive |
| GENTAMICIN | – | – | – | – | – | – | – | inhibition [7]: inactive |
| Fc1ccc(-c2ccc3/c(=N/c4ccccc4)ccn(CCCN4CCCCC4)c3c2)cc1 | > 100000 nM | 1380 nM | 216 nM | – | >463 | – | – | – |
| FC(F)(F)c1ccc2c(c1)/c(=N/c1ccc(-c3ccccc3)cc1)ccn2CCCN1CCCCC1 | 23700 nM | – | 631 nM | Non-toxic | 38 | – | – | MIC [3]: 1000 µM (≈ 490 µg/mL) |
| CCN(CC)CCCC(C)Nc1ccnc2cc(Cl)ccc12 (stereo not given) [CHLOROQUINE] | – | – | – | – | – | – | – | MIC [3]: 125 µM (≈ 40 µg/mL) |
| Clc1ccc2/c(=N/c3ccc(-c4ccccc4)cc3)ccn(CCN3CCCC3)c2c1 | > 100000 nM | 3460 nM | 111 nM | – | >900 | – | – | IC50 (Plasmodium falciparum [11]): 186 nM; IC50 (Plasmodium falciparum [12]): 177 nM |
| CCN(CC)CCn1cc/c(=N\c2ccc(-c3ccccc3)cc2)c2ccc(C(F)(F)F)cc21 | 38500 nM | 4610 nM | 525 nM | Non-toxic | 73 | Stable | 80.4% | inhibition [7]: inactive |
| CCN(CC)CCCn1cc/c(=N\c2ccc(-c3ccccc3)cc2)c2ccc(C(F)(F)F)cc21 | > 100000 nM | – | 144 nM | – | >694 | – | – | – |
| CCN(CC)CCCCn1cc/c(=N\c2ccc(-c3ccccc3)cc2)c2ccc(Cl)cc21 | > 100000 nM | 2650 nM | 67.6 nM | – | >1479 | Stable | 62.7% | inhibition (Plasmodium falciparum [13]): inactive; IC50 (Plasmodium falciparum [11]): 68.3 nM; IC50 (Plasmodium falciparum [12]): 64.7 nM |
